Calls of active or inactive are those of the source. No cut-off for these calls is given here.
Key:
Mus musculus = experiment: In vivo inhibition of KRAS activation in male C57BL/6 mouse allografted with mouse Lewis lung carcinoma cell line assessed as decrease in RAS level at 10 mg/kg, po; format: functional, organism-based
[1] = molecular target: T1, Phospholipase D1 (Mus musculus) (UniProt Q9Z280); experiment: In vivo inhibition of PLD1 in male C57BL/6 mouse allografted with mouse Lewis lung carcinoma cell line assessed as decrease in CD163+ anti-inflammatory M2 macrophage population at 10 mg/kg, po by immunofluorescence analysis; format: functional, organism-based
T1 sequence (whole entry): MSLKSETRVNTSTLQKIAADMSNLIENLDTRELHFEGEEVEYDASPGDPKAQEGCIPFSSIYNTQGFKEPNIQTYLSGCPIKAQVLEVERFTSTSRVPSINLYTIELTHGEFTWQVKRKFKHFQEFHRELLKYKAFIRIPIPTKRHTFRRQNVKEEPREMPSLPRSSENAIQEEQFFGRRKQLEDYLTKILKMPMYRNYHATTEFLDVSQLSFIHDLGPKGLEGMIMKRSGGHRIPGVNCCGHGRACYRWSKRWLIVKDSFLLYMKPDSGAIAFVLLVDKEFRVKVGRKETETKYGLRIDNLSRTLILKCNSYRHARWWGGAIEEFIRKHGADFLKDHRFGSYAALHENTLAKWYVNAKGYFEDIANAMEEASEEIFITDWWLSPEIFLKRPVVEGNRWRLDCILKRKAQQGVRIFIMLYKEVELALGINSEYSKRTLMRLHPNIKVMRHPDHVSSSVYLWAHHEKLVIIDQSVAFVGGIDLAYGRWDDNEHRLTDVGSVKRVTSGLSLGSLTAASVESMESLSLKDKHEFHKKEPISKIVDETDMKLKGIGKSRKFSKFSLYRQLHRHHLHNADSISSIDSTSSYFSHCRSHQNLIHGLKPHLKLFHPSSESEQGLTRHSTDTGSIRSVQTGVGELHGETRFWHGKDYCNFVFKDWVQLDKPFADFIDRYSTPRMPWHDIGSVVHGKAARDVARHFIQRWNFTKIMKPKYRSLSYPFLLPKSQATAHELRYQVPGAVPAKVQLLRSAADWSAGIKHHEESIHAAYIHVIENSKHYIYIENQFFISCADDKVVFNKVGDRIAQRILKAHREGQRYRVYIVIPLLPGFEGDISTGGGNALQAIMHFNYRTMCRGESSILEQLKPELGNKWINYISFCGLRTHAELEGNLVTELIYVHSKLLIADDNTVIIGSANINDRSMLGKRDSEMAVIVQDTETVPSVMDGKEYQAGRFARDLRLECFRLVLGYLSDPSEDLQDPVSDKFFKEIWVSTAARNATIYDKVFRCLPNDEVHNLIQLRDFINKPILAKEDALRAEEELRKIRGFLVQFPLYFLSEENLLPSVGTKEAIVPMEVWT
Method in brief: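 Same LLC syngeneic C57BL/6 model, 10 mg/kg PO every other day for 3 weeks. Tumor tissues were stained by immunofluorescence for CD80+ and CD163+ cells, CD8+ T cells, and CD4+/IL-17+ and Treg populations. Nuclei were counterstained with 1 μM Hoechst 33342 and imaged by confocal microscopy.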

`O=C(CCc1c[nH]c2ccccc12)Nc1cc(C(F)(F)F)cc(C(F)(F)F)c1` was tested. Which inhibition (Mus musculus) did it give?
Its inhibition is “Active”.

What about the inhibition [1] of the same molecule?
Its inhibition is “Active”.

Reference: ChEMBL document CHEMBL6134796, “Development and Evaluation of Indole-Based Phospholipase D Inhibitors for Lung Cancer Immunotherapy” (J Med Chem, 2025)
